Laboratory results: PMC6706283 (Bioorganic & medicinal chemistry, 2019)
Entries after “also recorded” stand apart in the source; their conditions may differ. Read-outs that look alike come from different tables or passages of the source. Blank lines part the entries; values can stand above or below the compound they belong to.

Experiments:
[1] = human liver microsome stability; type: in vitro ADME; settings: 1 h
human washed platelets = test: human platelet aggregation assay; type: cell-based; settings: parmodulin 10 μM, SFLLRN-NH2 1.5 μM
Summary of the method: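 Washed human platelets were incubated with test compound (10 µM), then stimulated with PAR1/2 agonist SFLLRN-NH2 (1.5 µM). Aggregation traces were recorded against DMSO vehicle control traces.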

[2] = after 5 h; cited from earlier work
tissue factor (TF) mRNA = test: qPCR assay of TNF-α induced tissue factor expression in HUVEC; type: cell-based, human; settings: 10 μM, TNF-α 25 ng/mL added at 1 h, mRNA at 4 h
Summary of the method: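 HUVEC were treated with test compound (10 µM) at t = 0 and TNF-α (25 ng/mL) at t = 1 h. Tissue factor mRNA was quantified by qPCR at t = 4 h, n = 3. Analysis by one-way ANOVA with Bonferroni multiple-comparisons test.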

PAR2 = target: T1, PAR2 (Homo sapiens, UniProt P55085); test: PAR2; type: cell-based; settings: parmodulins 10 μM, vorapaxar 0.316 μM; SLIGKV-NH2 3.16 μM
T1 sequence (P55085 26-397): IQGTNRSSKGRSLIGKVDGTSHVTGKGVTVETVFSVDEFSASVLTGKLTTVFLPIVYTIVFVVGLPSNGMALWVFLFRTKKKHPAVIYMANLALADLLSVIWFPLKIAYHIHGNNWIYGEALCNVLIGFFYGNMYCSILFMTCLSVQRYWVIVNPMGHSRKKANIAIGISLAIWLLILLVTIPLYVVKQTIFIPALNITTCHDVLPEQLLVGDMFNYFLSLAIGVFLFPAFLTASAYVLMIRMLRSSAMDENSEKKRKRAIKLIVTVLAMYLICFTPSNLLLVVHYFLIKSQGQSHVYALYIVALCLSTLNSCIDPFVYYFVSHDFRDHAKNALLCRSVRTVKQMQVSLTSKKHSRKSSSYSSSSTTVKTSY
Summary of the method: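 Intracellular Ca2+ mobilization assay in EA.hy926 endothelial cells. Cells were pretreated with test compound (10 µM) or reference antagonist (0.316 µM), then stimulated with PAR2 agonist SLIGKV-NH2 (3.16 µM). A parallel run stimulated with PAR1 agonist TFLLRN-NH2 at 3.16 µM.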

[3] = target: SERT (serotonin transporter) (Homo sapiens, UniProt P31645); test: PDSP radioligand binding, SERT; settings: read-out: mean % inhibition of binding, SERT
SERT (serotonin transporter), sequence (P31645 whole entry, species assumed): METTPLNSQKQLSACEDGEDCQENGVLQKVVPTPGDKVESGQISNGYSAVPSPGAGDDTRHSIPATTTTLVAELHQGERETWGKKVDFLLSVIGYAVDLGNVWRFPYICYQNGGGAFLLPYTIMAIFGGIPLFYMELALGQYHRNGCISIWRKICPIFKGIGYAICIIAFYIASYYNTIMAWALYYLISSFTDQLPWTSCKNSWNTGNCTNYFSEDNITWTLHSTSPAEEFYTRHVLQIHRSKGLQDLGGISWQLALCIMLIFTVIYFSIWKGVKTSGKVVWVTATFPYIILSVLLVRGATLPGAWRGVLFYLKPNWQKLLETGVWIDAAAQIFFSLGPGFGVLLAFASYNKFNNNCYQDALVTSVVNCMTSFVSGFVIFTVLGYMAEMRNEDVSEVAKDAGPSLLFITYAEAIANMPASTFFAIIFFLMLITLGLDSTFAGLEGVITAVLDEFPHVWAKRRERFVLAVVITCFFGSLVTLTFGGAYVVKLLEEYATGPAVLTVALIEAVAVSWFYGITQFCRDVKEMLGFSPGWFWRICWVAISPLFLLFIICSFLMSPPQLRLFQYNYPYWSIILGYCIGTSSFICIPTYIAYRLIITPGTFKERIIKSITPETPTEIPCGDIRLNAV

hepG2 cells = test: cytotoxicity in hepG2 cells; type: cell-based; settings: human hepG2 cells
PAR1 [4] = target: T2, PAR1 (Homo sapiens, UniProt P25116); test: intracellular calcium mobilization; type: cell-based; settings: for activity in the iCa2+ assay (in words): EA.hy926 cells, TFLLRN-NH2
T2 sequence (P25116 22-425): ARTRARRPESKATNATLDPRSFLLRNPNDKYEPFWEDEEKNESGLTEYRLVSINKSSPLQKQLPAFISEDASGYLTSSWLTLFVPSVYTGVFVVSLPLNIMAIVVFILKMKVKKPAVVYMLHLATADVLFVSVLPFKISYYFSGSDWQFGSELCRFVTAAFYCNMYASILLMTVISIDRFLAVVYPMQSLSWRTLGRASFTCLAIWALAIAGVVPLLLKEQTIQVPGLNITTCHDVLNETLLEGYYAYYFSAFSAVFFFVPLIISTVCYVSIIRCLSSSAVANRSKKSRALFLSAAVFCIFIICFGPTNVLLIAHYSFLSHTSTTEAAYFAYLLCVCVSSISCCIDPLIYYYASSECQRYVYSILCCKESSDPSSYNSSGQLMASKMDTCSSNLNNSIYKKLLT
Summary of the method: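 Adherent EA.hy926 endothelial cells in 96-well plates; intracellular Ca2+ mobilization triggered by PAR1 tethered-ligand peptide TFLLRN-NH2 (5 µM). Single-point screen: test compound at 10 µM, % inhibition from n = 4 wells unless noted, with SEM. IC50: 3 wells per concentration, curves fitted by 4-variable non-linear regression. Summary IC50 is the average of independent assays. Selectivity run used agonist at 3.16 µM.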

PAR1 [5] = target: T2, PAR1; type: cell-based; settings: increasing concentrations of antagonist
Summary of the method: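 EA.hy926 endothelial cells; Ca2+ mobilization concentration-response curves for PAR1 agonist TFLLRN-NH2 were recorded at several increasing concentrations of test compound. Agonist efficacy was compared across antagonist levels.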

[6] = target: 5HT-5A (5-hydroxytryptamine receptor) (Homo sapiens, UniProt P47898); test: PDSP radioligand binding, 5HT-5A; settings: read-out: mean % inhibition of binding, 5HT-5A
5HT-5A (5-hydroxytryptamine receptor), sequence (P47898 whole entry, species assumed): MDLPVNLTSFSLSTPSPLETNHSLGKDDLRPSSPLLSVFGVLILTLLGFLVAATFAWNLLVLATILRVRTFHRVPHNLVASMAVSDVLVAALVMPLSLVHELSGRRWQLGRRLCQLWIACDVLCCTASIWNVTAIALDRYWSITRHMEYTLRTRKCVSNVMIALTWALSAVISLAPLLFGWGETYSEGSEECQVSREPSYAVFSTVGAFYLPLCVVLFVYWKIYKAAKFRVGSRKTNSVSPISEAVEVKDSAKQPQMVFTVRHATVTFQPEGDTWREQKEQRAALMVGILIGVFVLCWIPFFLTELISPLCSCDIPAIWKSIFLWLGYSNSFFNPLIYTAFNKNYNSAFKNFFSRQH

[7] = cited from earlier work
PAR1 [8] = target: T2, PAR1; settings: cited from earlier work
platelets = settings: cited from earlier work

Structure (SMILES): O=C(Nc1cccc(NC(=O)c2ccccc2Br)c1)c1cnco1 [NRD-21, N-[3-(2-bromobenzamido)phenyl]-1,3-oxazole-5-carboxamide]
inhibition of platelet aggregation (human washed platelets): Complete inhibition
Cytotoxicity (CC50) (hepG2 cells): no measurable toxicity
activity in the iCa2+ assay (in words) (PAR1 [4]; listed as 38): very good inhibition; also recorded: much better efficacy than 39
effect on TNF-α induced TF expression (mRNA) (tissue factor (TF) mRNA): below baseline levels
effect on the efficacy of the PAR1 agonist TFLLRN-NH2 (PAR1 [5]): reduction in efficacy
PAR2 activity? (PAR2): None observed
inhibition at 10 µM [3]: -44%
inhibition at 10 µM [6]: -31%

Structure (SMILES): CC(C)CC(=O)Nc1cccc(NC(=O)c2ccccc2Br)c1 [compound 2]
solubility in water with 1% DMSO [7]: 9 µM
stability in mouse plasma, % remaining [2]: 65%
activity in the endothelial iCa2+ assay (in words) (PAR1 [8]; EA.hy926 cells): mediocre inhibition
inhibition in the platelet P-selectin assay (in words) (platelets): equipotent to ML161

Structure (SMILES): O=C(Nc1cccc(NC(=O)C2CCCC2)c1)c1ccccc1Br [compound 3]
activity in the iCa2+ assay (in words) (PAR1 [4]): moderate inhibition

Structure (SMILES): CCCCNc1cccc(NC(=O)c2ccccc2Br)c1 [compound 5]
activity in the iCa2+ assay (in words) (PAR1 [8]; as previously reported): very good activity

Structure (SMILES): O=C(Nc1cccc(NC2CCCC2)c1)c1ccccc1Br [compound 29]
activity in the iCa2+ assay (in words) (PAR1 [4]): evidence of activation

Structure (SMILES): O=C(Nc1cccc(NC(=O)C2CCCO2)c1)c1ccccc1Br (centres unmarked) [compound 36]
activity in the iCa2+ assay (in words) (PAR1 [4]): only modest inhibition

Structure (SMILES): O=C(Nc1cccc(NC(=O)C2CCOC2)c1)c1ccccc1Br (centres unmarked) [compound 37]
activity in the iCa2+ assay (in words) (PAR1 [4]): only modest inhibition

Structure (SMILES): O=C(Nc1cccc(NC(=O)c2ccccc2Br)c1)c1cocn1 [compound 39]
activity in the iCa2+ assay (in words) (PAR1 [4]): very good inhibition
inhibition of PAR1 (PAR1 [4]; selectivity study: parmodulin 10 μM, TFLLRN-NH2 3.16 μM): less than 75%

The next lines start with results.

Microsomal stability [1]: 99% (1 h, human)
PAR2 activity? (PAR2): None observed
inhibition at 10 µM [3]: -44%
Structure (SMILES): CCCC(=O)Nc1cccc(NC(=O)c2ccccc2Br)c1 [ML161]
inhibition of platelet aggregation (human washed platelets): Complete inhibition
stability in mouse plasma, % remaining [2]: 2%
effect on TNF-α induced TF expression (mRNA) (tissue factor (TF) mRNA): blocked the ~3-fold increase in TF expression

activity in the iCa2+ assay (in words) (PAR1 [4]): weak efficacy
Structure (SMILES): CCC(C)C(=O)Nc1cccc(NC(=O)c2ccccc2Br)c1 (centres unmarked) [compound 7]

activity in the iCa2+ assay (in words) (PAR1 [4]): decreased activity
Structure (SMILES): CCC(=O)Nc1cccc(NC(=O)c2ccccc2Br)c1 [compound 8]

activity in the iCa2+ assay (in words) (PAR1 [4]): decreased efficacy and/or potency
Structure (SMILES): CCCCC(=O)Nc1cccc(NC(=O)c2ccccc2Br)c1 [compound 10]

activity in the iCa2+ assay (in words) (PAR1 [4]): decreased efficacy and/or potency
Structure (SMILES): C#CCCC(=O)Nc1cccc(NC(=O)c2ccccc2Br)c1 [compound 11]

activity in the iCa2+ assay (in words) (PAR1 [4]): moderate activity
Structure (SMILES): CCCCOc1cccc(NC(=O)c2ccccc2Br)c1 [compound 24]

activity in the iCa2+ assay (in words) (PAR1 [4]): complete loss of activity
Structure (SMILES): CN(C)CC(=O)Nc1cccc(NC(=O)c2ccccc2Br)c1 [compound 25]

activity in the iCa2+ assay (in words) (PAR1 [4]): weak activity
Structure (SMILES): CCCN(CCC)c1cccc(NC(=O)c2ccccc2Br)c1 [compound 26]

activity in the iCa2+ assay (in words) (PAR1 [4]): weak activity
Structure (SMILES): COCCNc1cccc(NC(=O)c2ccccc2Br)c1 [compound 27]

activity in the iCa2+ assay (in words) (PAR1 [4]): steep drop in efficacy
Structure (SMILES): CCCNCc1cccc(NC(=O)c2ccccc2Br)c1 [compound 28]

activity in the iCa2+ assay (in words) (PAR1 [4]): evidence of activation
Structure (SMILES): O=C(Nc1cccc(N2CCCC2)c1)c1ccccc1Br [compound 30]
